Test results published in ChEMBL document CHEMBL1133693, “Peptide and peptide mimetic inhibitors of antigen presentation by HLA-DR class II MHC molecules. Design, structure-activity relationships, and X-ray crystal structures” (J Med Chem, 2000).
Starred links: 1 amine or outer side, 2 acyl side, 3 side chain; linkers in the order of their positions; H or OH if unused. Non-standard residues stand in square brackets, D forms with d. Residues, ends and D or L forms follow the SMILES beside them. *: point of attachment. X11 = O=C([C@H](N[*:1])[C@H](O)[C@@H](O)[C@@H](O)CO)[*:2]; X3 = O=C([C@@H](N[*:1])[C@H](O)[C@H](O)[C@@H](O)CO)[*:2]; X10 = O=C([C@H](Cc1ccc2c(c1)OCO2)N[*:1])[*:2]; X4 = O=C([C@H](CC1CC2CCC1CC2)N[*:1])[*:2]; X5 = CC1CCC(C[C@@H](N[*:1])C(=O)[*:2])CC1; X6 = CC1CCC(C[C@H](N[*:1])C(=O)[*:2])CC1; Phe(3-F) = N[C@@H](Cc1cccc(F)c1)C(=O)O; Phe(3-I) = N[C@@H](Cc1cccc(I)c1)C(=O)O; NMeCha = CN[C@@H](CC1CCCCC1)C(=O)O; NMeR = CN[C@@H](CCCNC(=N)N)C(=O)O; Cha = N[C@@H](CC1CCCCC1)C(=O)O; NMeM = CN[C@@H](CCSC)C(=O)O; NMeS = CN[C@@H](CO)C(=O)O; NHCH(CH2OH)2 = OCC(CO)N*; NMeA = CN[C@@H](C)C(=O)O; Nle = CCCC[C@H](N)C(=O)O; NHCH2CH2OH = OCCN*

Tests used:
[1] = tested on: T-cell; assay: T-cell inhibitory potency relative to the IC50 of a(Cha)AAAKTAAAAa-NH2 iMHC class II DRB1*0101; format: functional, Homo sapiens
[2] = tested on: T-cell; assay: T-cell inhibitory potency relative to the IC50 of a(Cha)AAAKTAAAAa-NH2 in MHC class II DRB1*0401; format: functional, Homo sapiens
[3] = Mean relative potency is the ratio of potencies of 'Ac-(Cha)RAMASL-NH2' and compound, to inhibit MHC class II DRB1*0401
Summary of the method: (§1)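 Scintillation proximity competition assay. Test compounds competed against the radioligand, and bound counts were read by scintillation. Ac-(Cha)RAMASL-NH2 was run as standard competitor in every run. Potency is the ratio of standard IC50 to compound IC50.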

[4] = Mean relative potency is the ratio of potencies of 'Ac-(Cha)RAMASL-NH2' and compound, to inhibit MHC class II DRB1*0101; summary of the method: as §1
[5] = target: Cathepsin B (Bos taurus) (UniProt P07688); assay: Percent of original compound remaining with cathepsin B after incubation for 4 hrs was determined by HPLC

Row | Mean relative potency [3] | Mean relative potency [4] | % remaining [5] | Structure (SMILES) | T-cell inhibition [1] | T-cell inhibition [2]
1 |  |  |  | CSCC[C@H](NC(=O)[C@H](c1ccccc1)N(C)C(=O)[C@H](CCCN=C(N)N)NC(=O)[C@H](CC1CCCCC1)NC(C)=O)C(=O)N(C)[C@@H](C)C(=O)N[C@@H](CO)C(=O)N[C@H](C(N)=O)C(C)(C)C | 7.8 | 2.5
2 |  |  |  | CSCC[C@H](NC(=O)[C@@H]1Cc2ccccc2CN1C(=O)[C@H](CCCN=C(N)N)NC(=O)[C@H](CC1CCCCC1)NC(C)=O)C(=O)N(C)[C@@H](C)C(=O)N[C@@H](CO)C(=O)N(C)[C@@H](C)C(N)=O | 0.86 | 1.5
3 |  |  |  | CSCC[C@H](NC(=O)[C@H](c1ccccc1)N(C)C(=O)[C@H](CCCN=C(N)N)NC(=O)[C@H](CC1CCCCC1)NC(C)=O)C(=O)N[C@@H](C)C(=O)N[C@@H](CO)C(=O)N[C@H](C(N)=O)C(C)(C)C | 5.37 | 3.2
4 |  |  |  | CSCC[C@H](NC(=O)[C@@H](NC(=O)[C@H](CCCN=C(N)N)NC(=O)[C@H](CC1CCCCC1)NC(C)=O)C(C)(C)C)C(=O)N(C)[C@@H](C)C(=O)N[C@@H](CO)C(=O)N[C@H](C(N)=O)C(C)(C)C | 2.9 | 1.5
5 | 1.01 | 0.36 |  | CC[C@@H](C)[C@H](NC(=O)[C@H](C)NC(=O)[C@H](CCCN=C(N)N)NC(=O)[C@H](CC1CCCCC1)NC(C)=O)C(=O)N[C@@H](C)C(=O)N[C@@H](CO)C(=O)N[C@@H](CC(C)C)C(N)=O |  | 
6 | 1.53 | 1.31 |  | CSCC[C@H](NC(=O)[C@H](C)NC(=O)[C@H](CCCN=C(N)N)NC(=O)[C@@H](CC1CC2CCC1C2)NC(C)=O)C(=O)N[C@@H](C)C(=O)N[C@@H](CO)C(=O)N[C@@H](CC(C)C)C(N)=O (some centres not stated) |  | 
7 | 1.08 | 0.55 |  | CSCC[C@H](NC(=O)[C@H](C)NC(=O)[C@H](CCCN=C(N)N)NC(=O)[C@H](CC1CCCCC1)NC(C)=O)C(=O)N1CCCC[C@@H]1C(=O)N[C@@H](CO)C(=O)N[C@@H](CC(C)C)C(N)=O |  | 
8 | 0.7 | 1.37 |  | CSCC[C@H](NC(=O)[C@H](C)NC(=O)[C@H](CCCN=C(N)N)NC(=O)[C@H](CC1CCCCC1)NC(C)=O)C(=O)N1CCC[C@@H]1C(=O)N[C@@H](CO)C(=O)N[C@@H](CC(C)C)C(N)=O |  | 
9 | 0.77 | 0.85 | 0% | CSCC[C@H](NC(=O)[C@H](C)NC(=O)[C@H](CCCN=C(N)N)NC(=O)[C@H](CC1CCCCC1)NC(C)=O)C(=O)N[C@H](C)C(=O)N[C@@H](CO)C(=O)N(C)[C@@H](CC(C)C)C(N)=O |  | 
10 | 1.6 | 1.4 |  | CSCC[C@H](NC(=O)[C@H](C)NC(=O)[C@H](CCCN=C(N)N)NC(=O)[C@H](CC1CCCCC1)NC(C)=O)C(=O)N[C@H](C)C(=O)N[C@@H](CO)C(=O)N[C@@H](CC(C)C)C(=O)N(C)C |  | 
11 | 1.46 | 1.64 |  | CSCC[C@H](NC(=O)[C@H](C)NC(=O)[C@H](CCCN=C(N)N)NC(=O)[C@H](CC1CCCCC1)NC(C)=O)C(=O)N[C@H](C)C(=O)N[C@@H](CO)C(=O)N[C@H](C(N)=O)C(C)(C)C |  | 
12 | 0.54 | 0.55 |  | CC(=O)N[C@@H](CC1CCCCC1)C(=O)N[C@@H](CCCN=C(N)N)C(=O)N[C@@H](C)C(=O)N[C@@H](CC(C)C)C(=O)N[C@@H](C)C(=O)N[C@@H](CO)C(=O)N[C@@H](CC(C)C)C(N)=O (Ac-[Cha]RALASL-NH2) |  | 
13 | 0.97 | 0.5 |  | CSCC[C@H](NC(=O)[C@H](C)NC(=O)[C@H](CCCN=C(N)N)NC(=O)[C@H](CC1CCCCC1)NC(C)=O)C(=O)N[C@@H](C)C(=O)N(C)[C@@H](CO)C(=O)N[C@@H](CC(C)C)C(N)=O (Ac-[Cha]RAMA[NMeS]L-NH2) |  | 
14 | 0.005 | 0.046 |  | CSCC[C@@H](C(=O)N[C@@H](C)C(=O)N[C@@H](CO)C(=O)N[C@@H](CC(C)C)C(N)=O)N(C)C(=O)[C@H](C)NC(=O)[C@H](CCCN=C(N)N)NC(=O)[C@H](CC1CCCCC1)NC(C)=O (Ac-[Cha]RA[NMeM]ASL-NH2) |  | 
15 | 0.4 | 0.77 |  | CCCC[C@H](NC(=O)[C@H](C)NC(=O)[C@H](CCCN=C(N)N)NC(=O)[C@H](CC1CCCCC1)NC(C)=O)C(=O)N[C@@H](C)C(=O)N[C@@H](CO)C(=O)N[C@@H](CC(C)C)C(N)=O (Ac-[Cha]RA[Nle]ASL-NH2) |  | 
16 | 0.15 | 0.59 |  | CSCC[C@H](NC(=O)[C@H](CCSC)NC(=O)[C@H](CCCN=C(N)N)NC(=O)[C@H](CC1CCCCC1)NC(C)=O)C(=O)N[C@@H](C)C(N)=O (Ac-[Cha]RMMA-NH2) |  | 
17 | 1.04 | 0.33 |  | CSCC[C@H](NC(=O)[C@H](CCSC)NC(=O)[C@H](CCCN=C(N)N)NC(=O)[C@H](CC1CCCCC1)NC(C)=O)C(=O)N[C@@H](C)C(=O)NCCO (Ac-[Cha]RMMA-NHCH2CH2OH) |  | 

Row | Mean relative potency [3] | Mean relative potency [4] | % remaining [5] | Structure (SMILES) | T-cell inhibition [1] | T-cell inhibition [2]
18 | 1.55 | 0.68 |  | CSCC[C@H](NC(=O)[C@H](CCSC)NC(=O)[C@H](CCCN=C(N)N)NC(=O)[C@H](CC1CCCCC1)NC(C)=O)C(=O)N[C@@H](C)C(=O)NC(CO)CO (Ac-[Cha]RMMA-{NHCH(CH2OH)2}) |  | 
19 | 0.85 | 1.38 |  | CSCC[C@H](NC(=O)[C@H](CCSC)NC(=O)[C@H](CCCN=C(N)N)NC(=O)[C@H](CC1CCCCC1)NC(C)=O)C(=O)N[C@@H](C)C(=O)N[C@@H](CO)C(N)=O (Ac-[Cha]RMMAS-NH2) |  | 
20 | 0.88 | 1.05 |  | CSCC[C@H](NC(=O)[C@H](CCSC)NC(=O)[C@H](CCCN=C(N)N)NC(=O)[C@H](CC1CCCCC1)NC(C)=O)C(=O)N[C@@H](C)C(=O)N[C@@H](CO)C(=O)N[C@@H](CC(C)C)C(N)=O (Ac-[Cha]RMMASL-NH2) |  | 
21 | 0.16 | 0.12 |  | CSCC[C@H](NC(=O)[C@H](CCCN=C(N)N)NC(=O)[C@H](CC1CCCCC1)NC(C)=O)C(=O)N[C@@H](CCSC)C(=O)N[C@H](C=O)[C@H](O)[C@H](O)[C@@H](O)CO (Ac-[Cha]RMM[X3]-aldehyde) |  | 
22 | 0.81 | 0.5 |  | CSCC[C@H](NC(=O)[C@H](CCCN=C(N)N)NC(=O)[C@H](CC1CCCCC1)NC(C)=O)C(=O)N[C@@H](CCSC)C(=O)N[C@@H](C=O)[C@H](O)[C@@H](O)[C@@H](O)CO (Ac-[Cha]RMM[X11]-aldehyde) |  | 
23 | 0.56 | 1.02 |  | CSCC[C@H](NC(=O)[C@H](C)N(C)C(=O)[C@H](CCCN=C(N)N)NC(=O)[C@H](CC1CCCCC1)NC(C)=O)C(=O)N[C@@H](C)C(=O)N[C@@H](CO)C(=O)N[C@@H](CC(C)C)C(N)=O (Ac-[Cha]R[NMeA]MASL-NH2) |  | 
24 | 0.001 | 0.001 |  | CSCC[C@H](NC(=O)[C@H](C)NC(=O)[C@H](CCCN=C(N)N)N(C)C(=O)[C@H](CC1CCCCC1)NC(C)=O)C(=O)N[C@@H](C)C(=O)N[C@@H](CO)C(=O)N[C@@H](CC(C)C)C(N)=O (Ac-[Cha][NMeR]AMASL-NH2) |  | 
25 | 0.67 | 0.25 |  | CSCC[C@H](NC(=O)[C@H](C)NC(=O)[C@H](CCCN=C(N)N)NC(=O)[C@H](CC1CCCCC1)N(C)C(C)=O)C(=O)N[C@@H](C)C(=O)N[C@@H](CO)C(=O)N[C@@H](CC(C)C)C(N)=O (Ac-[NMeCha]RAMASL-NH2) |  | 
26 | 1.19 | 0.17 |  | CSCC[C@H](NC(=O)[C@H](C)NC(=O)[C@H](CCCN=C(N)N)NC(=O)[C@H](Cc1cccc(F)c1)NC(C)=O)C(=O)N[C@@H](C)C(=O)N[C@@H](CO)C(=O)N[C@@H](CC(C)C)C(N)=O (Ac-[Phe(3-F)]RAMASL-NH2) |  | 
27 | 1.56 | 0.61 |  | CSCC[C@H](NC(=O)[C@H](C)NC(=O)[C@H](CCCN=C(N)N)NC(=O)[C@H](Cc1cccc(I)c1)NC(C)=O)C(=O)N[C@@H](C)C(=O)N[C@@H](CO)C(=O)N[C@@H](CC(C)C)C(N)=O (Ac-[Phe(3-I)]RAMASL-NH2) |  | 
28 | 1.22 | 0.68 |  | CSCC[C@H](NC(=O)[C@H](C)NC(=O)[C@H](CCCN=C(N)N)NC(=O)[C@H](CC1CC2CCC1CC2)NC(C)=O)C(=O)N[C@@H](C)C(=O)N[C@@H](CO)C(=O)N[C@@H](CC(C)C)C(N)=O (some centres not stated) (Ac-[X4]RAMASL-NH2) |  | 
29 | 0.93 | 1.17 |  | CSCC[C@H](NC(=O)[C@H](C)NC(=O)[C@H](CCCN=C(N)N)NC(=O)[C@@H](CC1CCC(C)CC1)NC(C)=O)C(=O)N[C@@H](C)C(=O)N[C@@H](CO)C(=O)N[C@@H](CC(C)C)C(N)=O (some centres not stated) (Ac-[X5]RAMASL-NH2) |  | 
30 | 1.71 | 1.37 |  | CSCC[C@H](NC(=O)[C@H](C)NC(=O)[C@H](CCCN=C(N)N)NC(=O)[C@H](CC1CCC(C)CC1)NC(C)=O)C(=O)N[C@@H](C)C(=O)N[C@@H](CO)C(=O)N[C@@H](CC(C)C)C(N)=O (some centres not stated) (Ac-[X6]RAMASL-NH2) |  | 
31 | 1.65 | 1.31 |  | CSCC[C@H](NC(=O)[C@H](C)NC(=O)[C@H](CCCN=C(N)N)NC(=O)[C@H](Cc1ccc2c(c1)OCO2)NC(C)=O)C(=O)N[C@@H](C)C(=O)N[C@@H](CO)C(=O)N[C@@H](CC(C)C)C(N)=O (Ac-[X10]RAMASL-NH2) |  | 
32 | 1.71 | 0.52 |  | CSCC[C@H](NC(=O)[C@H](C)NC(=O)[C@H](CCCN=C(N)N)NC(=O)[C@H](CC1CC2CCC1C2)NC(C)=O)C(=O)N[C@@H](C)C(=O)N[C@@H](CO)C(=O)N[C@@H](CC(C)C)C(N)=O (stereo in doubt; 2) |  | 
33 | 0.92 | 0.96 |  | CSCC[C@H](NC(=O)[C@H](C)NC(=O)[C@H](CCCN=C(N)N)NC(=O)[C@H](CC1CC2CCC1C2)NC(C)=O)C(=O)N[C@@H](C)C(=O)N[C@@H](CO)C(=O)N[C@@H](CC(C)C)C(N)=O (stereo in doubt; 6) |  | 
